For 41 compounds, EC and Activity results are on record in ChEMBL document CHEMBL1641401, “Synthesis of antimitotic polyalkoxyphenyl derivatives of combretastatin using plant allylpolyalkoxybenzenes” (2010).

The source made the active and inactive calls.

Assay [1] concerns Paracentrotus lividus. The assay can be described thus: Antimitotic activity against Paracentrotus lividus embryo assessed as cleavage arrest after 2.5 to 6 hrs post fertilization by sea urchin embryo assay. In kind it is functional. In outline:
(§1)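 Fertilized sea urchin eggs, cultured at room temperature in filtered seawater with paddle agitation (60 rpm), exposed 10-25 min post-fertilization (45-60 min before first cleavage) to 2-fold decreasing concentrations as a monolayer, up to 2000 embryos/mL. Stocks: 5 mM in 95% EtOH, or 5-20 mM in DMSO then 10-fold diluted in 95% EtOH. Cleavage scored microscopically 2.5-6 h post-fertilization. EC = threshold concentration causing cleavage alteration with death before hatching or full arrest.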

The test system of assay [2] is Paracentrotus lividus. The assay can be described thus: Antimitotic activity against Paracentrotus lividus embryo assessed as cleavage alteration after 2.5 to 6 hrs post fertilization by sea urchin embryo assay. In kind it is functional. In outline: as §1
Assay [3] relates to Paracentrotus lividus. The experiment in a line: Antimitotic activity against Paracentrotus lividus embryo assessed as embryo spinning after 0.5 to 20 hrs post dose by sea urchin embryo assay. In kind it is functional. In outline: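 Free-swimming blastulae from the same culture treated just after hatching (9-12 h post-fertilization) in filtered seawater at room temperature. Final DMSO at most 0.05%, EtOH at most 1%. Tubulin destabilization scored microscopically as loss of forward movement, settling to the vessel bottom and rapid spinning about the animal-vegetal axis.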

Assay [4] concerns Paracentrotus lividus. The experiment in a line: Antimitotic activity against Paracentrotus lividus embryo assessed as cleavage alteration up to 80 to 100 uM after 2.5 to 6 hrs post fertilization by sea urchin embryo assay. Format: functional, organism-based. In outline:
(§2)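 Fertilized sea urchin eggs, treated 10-25 min after fertilization (45-60 min before first cleavage), exposed to 2-fold decreasing concentrations; monolayer in filtered seawater at room temperature, up to 2000 embryos/mL. Compounds from EtOH or DMSO stocks diluted in 95% EtOH; final DMSO ≤0.05%, EtOH ≤1%. Cleavage scored microscopically 2.5-6 h post-fertilization; EC = threshold concentration causing cleavage alteration with death before hatching or full mitotic arrest.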

In assay [5] the test system is Paracentrotus lividus. The assay can be described thus: Antimitotic activity against Paracentrotus lividus embryo assessed as cleavage alteration up to 5 uM after 2.5 to 6 hrs post fertilization by sea urchin embryo assay. Format: functional, organism-based. In outline:
as §2

As for `COc1ccc(/C=C\c2ccc3c(c2)OCCO3)cc1O`, the EC worked out at 0.5 µM in assay [1], 0.02 µM in assay [2] and 1 µM in assay [3].
With `C=CCc1cc2c(c(OC)c1OC)OCO2`, the outcome in assay [4] was inactive.
`COc1ccc(-c2nnc(-c3cc(OC)c4c(c3)OCO4)[nH]2)cc1O`: the EC in assay [1] is greater than 4 µM; in assay [2] it was 2 µM; in assay [3], greater than 5 µM.
As to `COc1ccc(/C=C/c2ccc3c(c2)OCCO3)cc1O`, the EC in assay [1] was determined as 1 µM; in assay [2], 0.1 µM; in assay [3], 2 µM.
For `COc1ccc(/C=C(/C(=O)O)c2cc(OC)c(OC)c(OC)c2)cc1O` the same measures were greater than 11.2 µM, greater than 11.2 µM and greater than 11.2 µM.
For `C=CCc1cc(OC)c2c(c1OC)OCO2`, the outcome in assay [4] was inactive.
In the case of `COc1ccc(/C=C\c2cc(OC)c(OC)c(OC)c2)cc1O` [COMBRETASTATIN A4], the values for the EC in assay [1], in assay [2] and in assay [3] were 0.01 µM, 0.002 µM and 0.05 µM, respectively.
For `COc1ccc(/C=C\c2cc3c(c(OC)c2OC)OCO3)cc1O`, the EC in assay [1] came out at 0.2 µM; in assay [2], 0.01 µM; in assay [3] it was 0.5 µM.
On to `COc1ccc(-c2nc(-c3c(Cl)c(OC)c4c(c3OC)OCO4)no2)cc1O`, for which the EC in assay [1] and in assay [2] was greater than 4 µM each time.
Consider `COc1ccc(/C=C/c2cc3c(c(OC)c2OC)OCO3)cc1O`, for which the EC in assay [1] was determined as 4 µM; in assay [2] it was 0.1 µM; in assay [3], 5 µM.
`COc1ccc(-c2nnc(-c3cc(OC)c(OC)c(OC)c3)o2)cc1O`: the EC in assay [1], in assay [2] and in assay [3] was greater than 4 µM throughout.
With `C/C=C/c1cc2c(c(OC)c1OC)OCO2` [ISODILLAPIOL], the EC in assay [1] was 80 µM; in assay [2] it was 20 µM; in assay [3] it was greater than 100 µM.
In the same order, the values of `COc1ccc(/C=C/c2cc(OC)c3c(c2OC)OCO3)cc1O` are 4 µM, 0.5 µM and 5 µM.
In the same order, the values of `COc1ccc(/C=C\c2cc(OC)c(OC)c(OC)c2)cc1OP(=O)([O-])[O-].[Na+].[Na+]` [FOSBRETABULIN DISODIUM] are 0.01 µM, 0.005 µM and 1 µM.
For `COc1ccc(/C=C\c2cc(OC)c3c(c2OC)OCO3)cc1O` the same measures were 0.1 µM, 0.02 µM and 1 µM.
As to `COc1ccc(/C=C/c2cc(OC)c3c(c2)OCO3)cc1O`, the EC in assay [1] was 0.1 µM; in assay [2], 0.02 µM; in assay [3], 1 µM.
On to `COc1cc(-c2noc(-c3ccc4c(c3)OCO4)n2)cc(OC)c1OC`, for which the EC in assay [1], in assay [2] and in assay [3] was greater than 4 µM each time.
Regarding `C/C=C/c1cc(OC)c2c(c1)OCO2` [ISOMYRISTICIN], the EC in assay [1], in assay [2] and in assay [3] was greater than 5 µM in each case.
`COc1ccc(/C=C/c2cc(OC)c3c(c2)OCCO3)cc1O`: the EC came to 0.1 µM in assay [1], 0.02 µM in assay [2] and 2 µM in assay [3].
In the same order, the values of `COc1ccc(-c2nc(Cc3cc(OC)c4c(c3OC)OCO4)no2)cc1O` are greater than 4 µM, 4 µM and greater than 5 µM.
In the same order, the values of `COc1ccc(-c2nc(-c3cc4c(c(OC)c3OC)OCO4)no2)cc1O` are greater than 4 µM, greater than 4 µM and greater than 4 µM.
For `COc1cc(/C=C/c2cc(OC)c3c(c2OC)OCO3)ccc1O` the same measures were greater than 4 µM, greater than 4 µM and greater than 5 µM.
On to `COc1ccc(/C=C\c2cc(OC)c3c(c2)OCCO3)cc1O`, for which the EC in assay [1] worked out at 0.01 µM; in assay [2] it was 0.002 µM; in assay [3], 0.05 µM.
`COc1ccc(-c2nnc(-c3cc4c(c(OC)c3OC)OCO4)[nH]2)cc1O`: the EC was greater than 4 µM in assay [1], 4 µM in assay [2] and greater than 4 µM in assay [3].
For `COc1ccc(/C=C\c2cc(OC)c(OC)c(OC)c2OC)cc1O`, the results for the EC in assay [1], in assay [2] and in assay [3] were 0.1 µM, 0.02 µM and 1 µM, respectively.
In the same order, the values of `COc1ccc(-c2nc(-c3cc(OC)c4c(c3OC)OCO4)no2)cc1O` are greater than 4 µM, greater than 4 µM and greater than 4 µM.
As for `C/C=C/c1cc(OC)c(OC)c(OC)c1OC`, the result in assay [5] was inactive.
As to `C/C=C/c1cc(OC)c2c(c1OC)OCO2` [ISOAPIOL], the results for the EC in assay [1], in assay [2] and in assay [3] were 8 µM, 2 µM and greater than 10 µM, respectively.
In the same order, the values of `COc1cccc(-c2nnc(-c3ccc(OC)c(OC)c3)o2)c1` are 4 µM, 0.05 µM and 2 µM.
`COc1ccc(-c2nnc(-c3cccc(F)c3)o2)cc1OC`: the EC in assay [1] is greater than 4 µM; in assay [2], 1 µM; in assay [3], greater than 5 µM.
In the same order, the values of `COc1ccc(-c2nnc(-c3cc(OC)c(OC)c(OC)c3)[nH]2)cc1O` are greater than 4 µM, 4 µM and greater than 4 µM.
In the same order, the values of `COc1cc(-c2nnc(-c3cc(OC)c4c(c3)OCO4)o2)cc(OC)c1OC` are 2 µM, 0.5 µM and greater than 5 µM.
On to `C=CCc1cc(OC)c2c(c1)OCO2`, for which the result in assay [4] was inactive.
On to `COc1ccc(/C=C\c2cc3c(cc2OC)OCCO3)cc1O`, for which the results for the EC in assay [1], in assay [2] and in assay [3] were 0.2 µM, 0.02 µM and 1 µM, respectively.
For `COc1ccc(-c2nc(-c3cc(OC)c4c(c3)OCO4)no2)cc1O` the same measures were greater than 4 µM, 4 µM and greater than 4 µM.
Regarding `COc1ccc(/C=C\c2cc(OC)c3c(c2)OCO3)cc1O` [Combretastatin A-2], the results for the EC in assay [1], in assay [2] and in assay [3] were 0.01 µM, 0.002 µM and 0.05 µM, respectively.
In the same order, the values of `COc1ccc(-c2nnc(-c3cc(OC)c4c(c3)OCO4)o2)cc1O` are 2 µM, 0.5 µM and greater than 5 µM.
Take `COc1ccc(/C=C/c2cc(OC)c(OC)c(OC)c2OC)cc1O`: the values for the EC in assay [1], in assay [2] and in assay [3] were 1 µM, 0.1 µM and 5 µM, respectively.
For `COc1ccc(-c2nnc(-c3ccc(OC)c(OC)c3)o2)cc1OC` the same measures were 10 µM, 0.5 µM and 5 µM.
For `COc1ccc(/C=C/c2cc3c(cc2OC)OCCO3)cc1O` the same measures were 2 µM, 0.1 µM and greater than 5 µM.
In the same order, the values of `COc1ccc(-c2nnc(-c3cc(OC)c4c(c3OC)OCO4)[nH]2)cc1O` are greater than 4 µM, greater than 4 µM and greater than 4 µM.
